# Reference: ChEMBL document CHEMBL2380295, “Structure-activity studies on the side chain of a simplified analog of aplysiatoxin (aplog-1) with anti-proliferative activity” (Bioorg Med Chem, 2013)
# Key:
# OVCAR-4 = test: Growth inhibition of human OVCAR4 cells after 48 hrs by sulforhodamine B assay; assay type: functional; conditions: OVCAR-4, 48 h
# Procedure, shortened: (§1)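 Yamori 39-line human cancer panel, NCI method with modifications. Cells plated in RPMI 1640 plus 5% FBS, attached overnight, then exposed 48 h to compound at 10^-8, 10^-7, 10^-6, 10^-5 and 10^-4 M. Sulforhodamine B staining read at 525 nm; % growth = 100[(T−T0)/(C−T0)] from duplicate-point averages, with T0 the time-zero absorbance. GI50 is the concentration giving 50.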
# DU-145 = test: Growth inhibition of human DU145 cells after 48 hrs by sulforhodamine B assay; assay type: functional; conditions: DU-145, 48 h; procedure, shortened: as §1
# SF-268 = test: Growth inhibition of human SF268 cells after 48 hrs by sulforhodamine B assay; assay type: functional; conditions: SF-268, 48 h; procedure, shortened: as §1
# [1] = Cytotoxicity against human Raji cells assessed as cell viability at 10^-7 M; assay type: cell-based; conditions: read-out: Activity
# [2] = target: T1, Protein kinase C delta type (Homo sapiens, UniProt Q05655); test: Inhibition of [3H]PDBu binding to PKCdelta-C1B domain peptide (unknown origin)
# Procedure, shortened: (§2)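 Competitive [3H]PDBu binding used 14 or 40 nM PKCδ C1 peptide and 20 nM [3H]PDBu (19.6 Ci/mmol), in 50 mM Tris-maleate (pH 7.4 at 4 °C) with 50 µg/mL phosphatidylserine, 3 mg/mL bovine γ-globulin and varied inhibitor concentrations. IC50 was taken as 50% inhibition of specific binding. Ki was derived by the Sharkey–Blumberg method.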
# [3] = Growth inhibition of human BSY1 cells after 48 hrs by sulforhodamine B assay; assay type: functional; conditions: BSY-1, 48 h; procedure, shortened: as §1
# OVCAR-8 = test: Growth inhibition of human OVCAR8 cells after 48 hrs by sulforhodamine B assay; assay type: functional; conditions: OVCAR-8, 48 h; procedure, shortened: as §1
# SF-539 = test: Growth inhibition of human SF539 cells after 48 hrs by sulforhodamine B assay; assay type: functional; conditions: SF-539, 48 h; procedure, shortened: as §1
# DMS-114 = test: Growth inhibition of human DMS114 cells after 48 hrs by sulforhodamine B assay; assay type: functional; conditions: DMS-114, 48 h; procedure, shortened: as §1
# MKN-74 = test: Growth inhibition of human MKN74 cells after 48 hrs by sulforhodamine B assay; assay type: functional; conditions: MKN-74, 48 h; procedure, shortened: as §1
# KM12 = test: Growth inhibition of human KM12 cells after 48 hrs by sulforhodamine B assay; assay type: functional; conditions: KM12, 48 h; procedure, shortened: as §1
# [4] = Growth inhibition of human HBC5 cells after 48 hrs by sulforhodamine B assay; assay type: functional; conditions: HBC5, 48 h; procedure, shortened: as §1
# [5] = target: T1, Protein kinase C delta type; test: Inhibition of [3H]PDBu binding to PKCdelta-C1A domain peptide (unknown origin); procedure, shortened: as §2
# St-4 = test: Growth inhibition of human St-4 cells after 48 hrs by sulforhodamine B assay; assay type: functional; conditions: St-4, 48 h; procedure, shortened: as §1
# SF-295 = test: Growth inhibition of human SF295 cells after 48 hrs by sulforhodamine B assay; assay type: functional; conditions: SF-295, 48 h; procedure, shortened: as §1
# MKN-45 = test: Growth inhibition of human MKN45 cells after 48 hrs by sulforhodamine B assay; assay type: functional; conditions: MKN-45, 48 h; procedure, shortened: as §1
# DMS-273 = test: Growth inhibition of human DMS273 cells after 48 hrs by sulforhodamine B assay; assay type: functional; conditions: DMS-273, 48 h; procedure, shortened: as §1
# NCI-H23 = test: Growth inhibition of human NCI-H23 cells after 48 hrs by sulforhodamine B assay; assay type: functional; conditions: NCI-H23, 48 h; procedure, shortened: as §1
# NCI-H460 = test: Growth inhibition of human NCI-H460 cells after 48 hrs by sulforhodamine B assay; assay type: functional; conditions: NCI-H460, 48 h; procedure, shortened: as §1
# NCI-H226 = test: Growth inhibition of human NCI-H226 cells after 48 hrs by sulforhodamine B assay; assay type: functional; conditions: NCI-H226, 48 h; procedure, shortened: as §1
# MCF7 = test: Growth inhibition of human MCF7 cells after 48 hrs by sulforhodamine B assay; assay type: functional; conditions: MCF7, 48 h; procedure, shortened: as §1
# Human gammaherpesvirus 4 [6] = test: Induction of EBV-early antigen expressed in human Raji cells at 10^-7 M after 48 hrs by immunofluorescence assay relative to control; assay type: organism-based; conditions: human gammaherpesvirus 4, raji, 0.1 µM
# Procedure, shortened: (§3)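 Raji B-lymphoblastoid cells (5 × 10^5/mL) in RPMI 1640 with 10% FBS, with 4 mM sodium n-butyrate as synergist and test compound at 10^-7 or 10^-6 M (final DMSO 0.4%). Incubated 48 h at 37 °C under 5% CO2. Smears were stained by indirect immunofluorescence using NPC patient serum and FITC anti-human IgG. At least 500 cells counted; % EA-positive recorded; n = 3, SEM.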
# HCT-15 = test: Growth inhibition of human HCT15 cells after 48 hrs by sulforhodamine B assay; assay type: functional; conditions: HCT-15, 48 h; procedure, shortened: as §1
# [7] = Octanol-water partition coefficient, log P of the compound by HPLC analysis; assay type: physicochemical
# Procedure, shortened: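 log P was estimated from HPLC retention, with column dead time measured using unretained formamide.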
# Human gammaherpesvirus 4 [8] = test: Induction of EBV-early antigen expressed in human Raji cells at 10^-6 M after 48 hrs by immunofluorescence assay relative to control; assay type: organism-based; conditions: human gammaherpesvirus 4, raji, 1 µM; procedure, shortened: as §3
# [9] = Cytotoxicity against human Raji cells assessed as cell viability at 10^-6 M; assay type: cell-based; conditions: read-out: Activity
# HCT-116 = test: Growth inhibition of human HCT116 cells after 48 hrs by sulforhodamine B assay; assay type: functional; conditions: HCT-116, 48 h; procedure, shortened: as §1
# PC-3 = test: Growth inhibition of human PC3 cells after 48 hrs by sulforhodamine B assay; assay type: functional; conditions: PC-3, 48 h; procedure, shortened: as §1
# [10] = Growth inhibition of human RXF631L cells after 48 hrs by sulforhodamine B assay; assay type: functional; conditions: RXF 631, 48 h; procedure, shortened: as §1
# MKN-7 = test: Growth inhibition of human MKN7 cells after 48 hrs by sulforhodamine B assay; assay type: functional; conditions: MKN-7, 48 h; procedure, shortened: as §1
# [11] = Growth inhibition of human HCC2998 cells after 48 hrs by sulforhodamine B assay; assay type: functional; conditions: HCC 2998, 48 h; procedure, shortened: as §1
# [12] = Growth inhibition of human MKN1 cells after 48 hrs by sulforhodamine B assay; assay type: functional; conditions: MKN-1, 48 h; procedure, shortened: as §1
# Mus musculus = organism: Mus musculus; test: Toxicity in ICR mouse assessed as development of tumors at 8.5 nmol treated twice a week from week 1 to week 20; assay type: organism-based; conditions: in vivo
# Procedure, shortened: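 Mouse skin two-stage carcinogenesis: initiation by a single application of 390 nmol DMBA. From one week later, 8.5 nmol test compound was applied twice weekly from week 1 to week 20. The control group received DMBA then 1.7 nmol TPA twice weekly. Tumor development was monitored over time.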
# LOX IMVI = test: Growth inhibition of human LOXIMVI cells after 48 hrs by sulforhodamine B assay; assay type: functional; procedure, shortened: as §1
# MKN-28 = test: Growth inhibition of human MKN28 cells after 48 hrs by sulforhodamine B assay; assay type: functional; conditions: MKN-28, 48 h; procedure, shortened: as §1
# A549 = test: Growth inhibition of human A549 cells after 48 hrs by sulforhodamine B assay; assay type: functional; conditions: A549, 48 h; procedure, shortened: as §1
# SNB-78 = test: Growth inhibition of human SNB78 cells after 48 hrs by sulforhodamine B assay; assay type: functional; conditions: SNB-78, 48 h; procedure, shortened: as §1
# OVCAR-5 = test: Growth inhibition of human OVCAR5 cells after 48 hrs by sulforhodamine B assay; assay type: functional; conditions: OVCAR-5, 48 h; procedure, shortened: as §1
# MDA-MB-231 = test: Growth inhibition of human MDA-MB-231 cells after 48 hrs by sulforhodamine B assay; assay type: functional; conditions: MDA-MB-231, 48 h; procedure, shortened: as §1
# NCI-H522 = test: Growth inhibition of human NCI-H522 cells after 48 hrs by sulforhodamine B assay; assay type: functional; conditions: NCI-H522, 48 h; procedure, shortened: as §1
# SNB-75 = test: Growth inhibition of human SNB75 cells after 48 hrs by sulforhodamine B assay; assay type: functional; conditions: SNB-75, 48 h; procedure, shortened: as §1
# U-251 = test: Growth inhibition of human U251 cells after 48 hrs by sulforhodamine B assay; assay type: functional; conditions: U-251, 48 h; procedure, shortened: as §1
# [13] = Growth inhibition of human HBC4 cells after 48 hrs by sulforhodamine B assay; assay type: functional; conditions: HBC4, 48 h; procedure, shortened: as §1
# OVCAR-3 = test: Growth inhibition of human OVCAR3 cells after 48 hrs by sulforhodamine B assay; assay type: functional; conditions: OVCAR-3, 48 h; procedure, shortened: as §1
# ACHN = test: Growth inhibition of human ACHN cells after 48 hrs by sulforhodamine B assay; assay type: functional; procedure, shortened: as §1
# SK-OV-3 = test: Growth inhibition of human SKOV3 cells after 48 hrs by sulforhodamine B assay; assay type: functional; conditions: SK-OV-3, 48 h; procedure, shortened: as §1
# HT-29 = test: Growth inhibition of human HT-29 cells after 48 hrs by sulforhodamine B assay; assay type: functional; conditions: HT-29, 48 h; procedure, shortened: as §1
# T1 sequence (Q05655 whole entry, the tested form may be a part): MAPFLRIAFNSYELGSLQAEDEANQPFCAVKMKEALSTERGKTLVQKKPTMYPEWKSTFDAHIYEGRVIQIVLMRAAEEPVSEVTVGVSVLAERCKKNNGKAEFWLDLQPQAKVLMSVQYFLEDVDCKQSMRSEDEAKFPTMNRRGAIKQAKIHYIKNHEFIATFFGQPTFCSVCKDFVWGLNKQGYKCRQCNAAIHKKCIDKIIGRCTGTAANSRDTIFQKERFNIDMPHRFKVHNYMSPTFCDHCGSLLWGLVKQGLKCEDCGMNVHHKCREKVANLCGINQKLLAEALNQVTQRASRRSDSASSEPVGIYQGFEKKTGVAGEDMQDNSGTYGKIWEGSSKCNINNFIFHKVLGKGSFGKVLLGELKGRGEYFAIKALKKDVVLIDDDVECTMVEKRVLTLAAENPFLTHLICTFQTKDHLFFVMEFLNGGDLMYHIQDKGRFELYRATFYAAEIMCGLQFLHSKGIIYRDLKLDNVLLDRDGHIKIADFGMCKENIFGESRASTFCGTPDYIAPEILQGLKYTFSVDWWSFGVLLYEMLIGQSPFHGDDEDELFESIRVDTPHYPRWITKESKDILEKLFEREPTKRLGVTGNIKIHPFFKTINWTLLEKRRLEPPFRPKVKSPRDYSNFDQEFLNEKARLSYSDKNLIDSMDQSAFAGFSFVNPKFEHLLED
smiles,measurement,setting,value
CC1(C)CC[C@@H]2CC(=O)O[C@@H](CO)CC(=O)O[C@@H]3C[C@@H](CCCCc4cc(O)ccc4Br)O[C@@]1(C3)O2,GI50,OVCAR-4,14.5 µM
same,GI50,DU-145,11.5 µM
same,GI50,SF-268,12.6 µM
same,viability at 0.1 µM,[1],50%
same,Ki,[2],0.0035 µM
same,GI50,[3],2.63 µM
same,GI50,OVCAR-8,16.2 µM
same,GI50,SF-539,11 µM
same,GI50,DMS-114,12.6 µM
same,GI50,MKN-74,13.8 µM
same,GI50,KM12,4.27 µM
same,GI50,[4],15.8 µM
same,Ki,[5],0.066 µM
same,GI50,St-4,0.955 µM
same,GI50,SF-295,5.5 µM
same,GI50,MKN-45,1.82 µM
same,GI50,DMS-273,11.7 µM
same,GI50,NCI-H23,11.5 µM
same,GI50,NCI-H460,1.66 µM
same,GI50,NCI-H226,11.7 µM
same,GI50,MCF7,18.2 µM
same,Activity,Human gammaherpesvirus 4 [6],1.8%
same,GI50,HCT-15,15.5 µM
same,logP,[7],4
same,Activity,Human gammaherpesvirus 4 [8],1.9%
same,viability at 1 µM,[9],40%
same,GI50,HCT-116,10.7 µM
same,GI50,PC-3,2.95 µM
same,GI50,[10],16.2 µM
same,GI50,MKN-7,6.92 µM
same,GI50,[11],0.794 µM
same,GI50,[12],11.7 µM
same,Activity,Mus musculus,Non-toxic
same,GI50,LOX IMVI,0.794 µM
same,GI50,MKN-28,12 µM
same,GI50,A549,5.01 µM
same,GI50,SNB-78,15.5 µM
same,GI50,OVCAR-5,7.76 µM
same,GI50,MDA-MB-231,0.468 µM
same,GI50,NCI-H522,13.5 µM
same,GI50,SNB-75,12.3 µM
same,GI50,U-251,12.6 µM
same,GI50,[13],0.0977 µM
same,GI50,OVCAR-3,13.5 µM
same,GI50,ACHN,5.13 µM
same,GI50,SK-OV-3,15.5 µM
same,GI50,HT-29,13.2 µM
CC1(C)CC[C@@H]2CC(=O)O[C@@H](CO)CC(=O)O[C@@H]3C[C@@H](CCCCc4cc(O)c(Br)cc4Br)O[C@@]1(C3)O2,GI50,OVCAR-4,15.5 µM
same,GI50,DU-145,11.2 µM
same,GI50,SF-268,12.6 µM
same,viability at 0.1 µM,[1],40%
same,Ki,[2],0.0041 µM
same,GI50,[3],4.57 µM
same,GI50,OVCAR-8,15.8 µM
same,GI50,SF-539,10 µM
same,GI50,DMS-114,13.5 µM
same,GI50,MKN-74,11 µM
same,GI50,KM12,4.79 µM
same,GI50,[4],14.1 µM
same,Ki,[5],0.093 µM
same,GI50,St-4,1.29 µM
same,GI50,SF-295,6.61 µM
same,GI50,MKN-45,3.72 µM
same,GI50,DMS-273,10.7 µM
same,GI50,NCI-H23,6.61 µM
same,GI50,NCI-H460,1.23 µM
same,GI50,NCI-H226,15.1 µM
same,GI50,MCF7,12.3 µM
same,Activity,Human gammaherpesvirus 4 [6],2%
same,GI50,HCT-15,13.8 µM
same,logP,[7],5
same,Activity,Human gammaherpesvirus 4 [8],2.1%
same,viability at 1 µM,[9],40%
same,GI50,HCT-116,10.7 µM
same,GI50,PC-3,3.89 µM
same,GI50,[10],14.5 µM
same,GI50,MKN-7,6.46 µM
same,GI50,[11],0.891 µM
same,GI50,[12],10.2 µM
same,GI50,LOX IMVI,2.82 µM
same,GI50,MKN-28,8.32 µM
same,GI50,A549,4.9 µM
same,GI50,SNB-78,12.9 µM
same,GI50,OVCAR-5,10 µM
same,GI50,MDA-MB-231,2.95 µM
same,GI50,NCI-H522,13.8 µM
same,GI50,SNB-75,5.89 µM
same,GI50,U-251,11.7 µM
same,GI50,[13],0.224 µM
same,GI50,OVCAR-3,6.17 µM
same,GI50,ACHN,5.75 µM
same,GI50,SK-OV-3,15.8 µM
same,GI50,HT-29,15.5 µM
